Measured values from ChEMBL document CHEMBL1143255, “Standard protecting groups create potent and selective kappa opioids: salvinorin B alkoxymethyl ethers” (Bioorg Med Chem, 2008).

Experiments:
[1] = target: T1, Kappa-type opioid receptor (Homo sapiens, UniProt P41145); assay: Agonist activity at human kappa opioid receptor expressed in CHO cells assessed as stimulation of [35S]GTPgammaS binding relative to U50488H; assay type: functional, cell-based
Method in brief: (§1)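 Potency and efficacy from [35S]GTPγS binding to membranes of CHO cells stably expressing human κ receptor; testing blinded to compound identity and molecular mass.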

Mu-type opioid receptor = Mu-type opioid receptor (Rattus norvegicus, UniProt P33535); assay: Displacement of [3H]diprenorphine from rat mu opioid receptor expressed in CHO cells; assay type: cell-based
Method in brief: (§2)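 Competitive inhibition of [3H]diprenorphine binding to membranes from CHO cells stably transfected with human κ, rat μ or mouse δ receptor; testing blinded to compound identity and molecular mass; mean of three independent experiments in duplicate.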

[2] = target: Delta-type opioid receptor (Mus musculus, UniProt P32300); assay: Displacement of [3H]diprenorphine from mouse delta opioid receptor expressed in CHO cells; assay type: cell-based; method in brief: as §2
[3] = target: T1, Kappa-type opioid receptor; assay: Agonist activity at human kappa opioid receptor expressed in CHO cells assessed as stimulation of [35S]GTPgammaS binding; assay type: functional, cell-based; method in brief: as §1
[4] = target: T1, Kappa-type opioid receptor; assay: Displacement of [3H]diprenorphine from human kappa opioid receptor expressed in CHO cells; assay type: cell-based; method in brief: as §2
[5] = Selectivity for human kappa opioid receptor over rat mu opioid receptor
[6] = Selectivity for human kappa opioid receptor over mouse delta opioid receptor

Mu-type opioid receptor, sequence (P33535 whole entry): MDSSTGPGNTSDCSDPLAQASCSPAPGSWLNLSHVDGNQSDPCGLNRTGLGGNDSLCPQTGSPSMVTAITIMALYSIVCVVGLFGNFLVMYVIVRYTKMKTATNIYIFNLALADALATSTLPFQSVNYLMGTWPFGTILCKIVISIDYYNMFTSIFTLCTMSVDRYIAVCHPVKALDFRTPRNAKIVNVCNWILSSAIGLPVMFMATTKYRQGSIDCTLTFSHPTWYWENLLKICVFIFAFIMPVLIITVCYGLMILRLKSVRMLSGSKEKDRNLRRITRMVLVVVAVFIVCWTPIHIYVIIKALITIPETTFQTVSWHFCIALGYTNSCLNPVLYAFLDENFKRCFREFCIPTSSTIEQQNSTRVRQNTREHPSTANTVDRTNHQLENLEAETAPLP
Delta-type opioid receptor, sequence (P32300 whole entry): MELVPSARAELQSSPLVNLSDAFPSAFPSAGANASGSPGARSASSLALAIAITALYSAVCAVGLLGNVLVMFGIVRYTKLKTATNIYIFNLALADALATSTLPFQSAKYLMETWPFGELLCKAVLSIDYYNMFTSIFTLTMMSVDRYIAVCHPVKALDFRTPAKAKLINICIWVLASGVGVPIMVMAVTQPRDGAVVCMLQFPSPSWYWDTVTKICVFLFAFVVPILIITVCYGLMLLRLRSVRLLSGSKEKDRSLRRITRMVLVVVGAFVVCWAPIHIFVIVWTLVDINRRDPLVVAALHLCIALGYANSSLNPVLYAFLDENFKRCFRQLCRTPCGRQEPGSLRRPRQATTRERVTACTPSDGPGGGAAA
T1 sequence (P41145 whole entry): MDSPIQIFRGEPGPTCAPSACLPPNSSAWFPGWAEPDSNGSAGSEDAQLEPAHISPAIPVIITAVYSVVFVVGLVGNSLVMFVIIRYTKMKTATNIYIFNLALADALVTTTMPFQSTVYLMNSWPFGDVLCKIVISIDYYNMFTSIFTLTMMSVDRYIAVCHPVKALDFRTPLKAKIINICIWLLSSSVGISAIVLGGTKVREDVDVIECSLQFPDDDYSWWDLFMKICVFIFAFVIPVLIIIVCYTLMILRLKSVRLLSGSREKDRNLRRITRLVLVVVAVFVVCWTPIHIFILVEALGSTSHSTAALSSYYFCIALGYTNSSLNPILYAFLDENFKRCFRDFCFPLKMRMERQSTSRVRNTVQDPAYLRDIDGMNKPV

SMILES | Emax [1] [%] | Ki (Mu-type opioid receptor) [nM] | Ki [2] [nM] | EC50 [3] [nM] | Ki [4] [nM] | Selectivity ratio [5] | Ki (Mu-type opioid receptor; cho) [nM] | Ki ([2]; cho) [nM] | Selectivity ratio [6]
CCCOCO[C@H]1C[C@@H](C(=O)OC)[C@]2(C)CC[C@H]3C(=O)O[C@H](c4ccoc4)C[C@]3(C)[C@H]2C1=O [SALVINORIN B PROPOXYMETHYL ETHER] | 81 | > 1000 | > 1000 | 5.2 | 2.2 | – | – | – | –
COC(=O)[C@@H]1C[C@H](OCOCC(F)(F)F)C(=O)[C@H]2[C@@]1(C)CC[C@H]1C(=O)O[C@H](c3ccoc3)C[C@]21C | 81 | > 1000 | > 1000 | 75 | 31 | – | – | – | –
CCO[C@H]1C[C@@H](C(=O)OC)[C@]2(C)CC[C@H]3C(=O)O[C@H](c4ccoc4)C[C@]3(C)[C@H]2C1=O [DEOXY SALVINORIN A] | – | – | – | 18 | – | – | – | – | –
COC(=O)[C@@H]1C[C@H](OCOCCF)C(=O)[C@H]2[C@@]1(C)CC[C@H]1C(=O)O[C@H](c3ccoc3)C[C@]21C | 81 | > 1000 | > 1000 | 3.8 | 1.9 | > 500 | – | – | –
COC(=O)[C@@H]1C[C@H](OCOC(C)(C)C)C(=O)[C@H]2[C@@]1(C)CC[C@H]1C(=O)O[C@H](c3ccoc3)C[C@]21C | 81 | > 1000 | > 1000 | 108 | 35 | – | – | – | –
COC(=O)[C@@H]1C[C@H](OC2CCCCO2)C(=O)[C@H]2[C@@]1(C)CC[C@H]1C(=O)O[C@H](c3ccoc3)C[C@]21C (some centres undefined) | 81 | > 1000 | > 1000 | 2.8 | 4 | – | – | – | –
COC(=O)[C@@H]1C[C@H](OCOCC[Si](C)(C)C)C(=O)[C@H]2[C@@]1(C)CC[C@H]1C(=O)O[C@H](c3ccoc3)C[C@]21C | 81 | > 1000 | > 1000 | 1660 | > 1000 | – | – | – | –
CCOC(C)O[C@H]1C[C@@H](C(=O)OC)[C@]2(C)CC[C@H]3C(=O)O[C@H](c4ccoc4)C[C@]3(C)[C@H]2C1=O (some centres undefined) [listing 1 of 3 here] | – | – | – | – | – | – | > 1000 | > 1000 | –
CCCCOCO[C@H]1C[C@@H](C(=O)OC)[C@]2(C)CC[C@H]3C(=O)O[C@H](c4ccoc4)C[C@]3(C)[C@H]2C1=O [SALVINORIN B BUTOXYMETHYL ETHER] | 81 | > 1000 | > 1000 | 20 | 5.3 | – | – | – | –
CCOC(C)O[C@H]1C[C@@H](C(=O)OC)[C@]2(C)CC[C@H]3C(=O)O[C@H](c4ccoc4)C[C@]3(C)[C@H]2C1=O (some centres undefined) [listing 2 of 3 here] | 81 | – | – | – | – | – | – | – | –
CCOC(C)O[C@H]1C[C@@H](C(=O)OC)[C@]2(C)CC[C@H]3C(=O)O[C@H](c4ccoc4)C[C@]3(C)[C@H]2C1=O (some centres undefined) [listing 3 of 3 here] | – | > 1000 | > 1000 | – | – | – | – | – | –
COC(=O)[C@@H]1C[C@H](OCF)C(=O)[C@H]2[C@@]1(C)CC[C@H]1C(=O)O[C@H](c3ccoc3)C[C@]21C [SALVINORIN B FLUOROMETHYL ETHER] | 81 | > 1000 | > 1000 | 26 | 50 | – | – | – | –
COC(=O)[C@@H]1C[C@H](OCSC)C(=O)[C@H]2[C@@]1(C)CC[C@H]1C(=O)O[C@H](c3ccoc3)C[C@]21C [SALVINORIN B METHYLTHIOMETHYL ETHER] | 81 | > 1000 | > 1000 | 31 | 13 | – | – | – | –
COC(=O)[C@@H]1C[C@H](OCOCc2ccccc2)C(=O)[C@H]2[C@@]1(C)CC[C@H]1C(=O)O[C@H](c3ccoc3)C[C@]21C [SALVINORIN B BENZYLOXYMETHYL ETHER] | 81 | > 1000 | > 1000 | 274 | 147 | – | – | – | –
CCOCO[C@H]1C[C@@H](C(=O)OC)[C@]2(C)CC[C@H]3C(=O)O[C@H](c4ccoc4)C[C@]3(C)[C@H]2C1=O [SALVINORIN B ETHOXYMETHYL ETHER] | 81 | > 1000 | > 1000 | 0.14 | 0.32 | > 3000 | – | – | > 3000
COC(=O)[C@@H]1C[C@H](OCOC(C)C)C(=O)[C@H]2[C@@]1(C)CC[C@H]1C(=O)O[C@H](c3ccoc3)C[C@]21C [SALVINORIN B ISOPROPOXYMETHYL ETHER] | 81 | > 1000 | > 1000 | 4.2 | 1.6 | – | – | – | –
COCCOCO[C@H]1C[C@@H](C(=O)OC)[C@]2(C)CC[C@H]3C(=O)O[C@H](c4ccoc4)C[C@]3(C)[C@H]2C1=O | 81 | > 1000 | > 1000 | 320 | 141 | – | – | – | –
COC(=O)[C@@H]1C[C@H](OC(C)(C)OC)C(=O)[C@H]2[C@@]1(C)CC[C@H]1C(=O)O[C@H](c3ccoc3)C[C@]21C | 81 | > 1000 | > 1000 | 72 | 72 | – | – | – | –
